Measurements as given in ChEMBL document CHEMBL4513216, “Probing the Open Global Health Chemical Diversity Library for Multistage-Active Starting Points for Next-Generation Antimalarials” (ACS Infect Dis, 2020).

Assay: Toxicity liver stage against HepG2, at 10uM
Type: cell-based
Set-up: test concentration 10 uM, cell line HepG2-A16-CD81EGFP
Settings: human, HepG2-A16-CD81EGFP cells; read-out: INHIBITION
Outline: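 Uninfected HepG2-A16-CD81EGFP cells, 3 × 10^3 per well, 1536-well, plated on prespotted compound at 10 μM final, parasite-free screening media added to match infected plates; puromycin 10 μM positive, DMSO 0.5% negative; run in parallel with 48 h PbLuc assay at 37 °C, 5% CO2; viability by CellTiter-Glo luminescence, normalized to controls.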

Structure (SMILES)	cytotoxicity at 10 µM
CC1CCN(C(=O)c2ccnc(-n3cncn3)c2)c2ccccc21 (stereo unspecified)	13%
O=C(N[C@@H]1CNCCC[C@H]1O)c1ccc(OCCN2CCCC2)cc1	-0.155%
COCC(=O)Nc1ccc([C@@H](O)[C@H]2COCC(=O)N2C)cc1	10.3%
CNC(=O)[C@@H]1[C@H]2CN(Cc3ccccn3)CCN2C[C@H]1c1ccccc1	3.38%
O=C(C1CCC1)N1CCC(=O)N(C2CC2)Cc2cc(F)ccc21	-7.76%
CSCCC(C)(O)CNC(=O)c1ccsc1 (stereo unspecified)	-4.57%
COC1(CNC(=O)c2cccc(C#N)c2)CCSC1 (stereo unspecified)	-7.93%
O=C1CCC2(CCCN(C(=O)NCc3ccccc3)CC2)N1 (stereo unspecified)	5.23%
CC(C)NC(=O)CC1COC2(CCN(Cc3ccco3)CC2)C1 (stereo unspecified)	-0.567%
Cc1noc(C)c1C(=O)N1C[C@@H]2CCCO[C@@H]2[C@H](N(C)C)C1	9.85%
CC(C)NC(=O)c1ccc2nnc(C3CCN(C(=O)NC(C)C)C3)n2c1 (stereo unspecified)	-5.42%
O=S(=O)(c1cccs1)N1CCN2C[C@H](OCC3CC3)C[C@H]2C1	11.9%
Cc1ncnc2c1CCN(C(=O)c1cccc(F)c1)CC2	8.27%
CCOCC1COCCC12CCN(C(=O)CCOC)CC2 (stereo unspecified)	-6.4%
O=C(N1CCOCC1)[C@@]12CCO[C@@H]1CCN(C1CCCC1)C2	7.83%
O=C1CC(c2ccc(C(=O)O)cc2)c2ncn(-c3ccccc3)c2N1 (stereo unspecified)	-1.04%
c1ccc(CN2CC[C@H]3CO[C@H](CNc4ncccn4)[C@H]3C2)nc1	-9.63%
Cc1nn(C)cc1CN(C)C(=O)c1cnccn1	-5.2%
Cc1nc(CN2CCCC2c2[nH]ncc2C(=O)N(C)C)cs1 (stereo unspecified)	-0.722%
CCN1CCCc2cc(CN3CCc4c(nc(C)[nH]c4=O)C3)ccc21	-1.02%
CN(C)c1nccc(C2CN(c3ccccc3)CCO2)n1 (stereo unspecified)	-2.4%
CC(=O)N1CC(C(=O)NC(C)c2cnn(C)c2C)C1 (stereo unspecified)	4.65%
CNC(=O)C1CN(C)CCN(CCCOc2ccccc2F)C1 (stereo unspecified)	-1%

Structure (SMILES)	cytotoxicity at 10 µM
Fc1cccc(-c2nccnc2C2CCCNC2)c1 (stereo unspecified)	-16.5%
Nc1nonc1C(=O)N1Cc2ccccc2OC2(CCOCC2)C1	-29.5%
NCc1cnn(-c2ccccc2C(=O)NCCc2ccncc2)c1	0.664%
COCC(=O)N1CCC(c2cncc(-c3cccc(F)c3)n2)CC1	-11.3%
O=C(O)C1(Cc2cc(-c3ccc(F)cc3)no2)CCOCC1	-20.8%
CC(=O)N1CCN([C@@H]2CCC[C@@H](NC(=O)c3cccnc3)[C@H]2O)CC1	-0.00173%
CC(=O)N1CCC(Cc2cccc(-c3c(C)noc3C)n2)C1 (stereo unspecified)	0.664%
CC(=O)N1CCC(c2n[nH]c3nccnc23)CC1	-8.69%
N#Cc1cn(C2CC2)c(=O)n(Cc2cc(-c3cccs3)on2)c1=O	0.38%
CN(Cc1nnc2ccccn12)C(=O)CCNC(=O)C(C)(C)C	12.5%
Cc1ccccc1SCC(=O)NC1CCC(O)CC1 (stereo unspecified)	9.58%
CC(C)CCC(=O)N1CCC2(CC1)OCCO2	-0.457%
COC(=O)COc1ccc(-c2noc(C3CCCO3)n2)cc1 (stereo unspecified)	1.07%
COc1ccc(OCC(O)CN2CCN(c3nccs3)CC2)cc1 (stereo unspecified)	-3.82%
Cc1ccc(F)c(S(=O)(=O)Nc2cn(C)cc(Br)c2=O)c1	-7.73%
c1cncc(-c2noc(CNC3CCCN(c4cccnn4)C3)n2)c1 (stereo unspecified)	3.26%
CN(C(=O)Cc1ccc(NC(=O)NC2CC2)cc1)c1ccccc1	6.35%
Cc1cnn(CC2CCCCN2C(=O)Cc2c(C)noc2C)c1 (stereo unspecified)	-0.807%
COc1cccc2[nH]cc(CCNC(=O)N3CCCC3CO)c12 (stereo unspecified)	-10.1%
c1ccc(-c2noc(CN3CCc4c(ncn4C4CC4)C3)n2)nc1	-5.11%
Cc1cccc(OCC(=O)N(C)C2CCN(CC3CCOC3)CC2)c1 (stereo unspecified)	-6.22%
Cc1noc(C)c1CNC(=O)N1Cc2ccccc2N(C)CC1C (stereo unspecified)	-2.42%
Cc1cnn(C2CN(Cc3noc(-c4ccccc4)n3)C2)c1	-1.52%

Structure (SMILES)	cytotoxicity at 10 µM
COC(=O)CNC(=O)CCCn1cnc2ccccc2c1=O	-7.48%
CCC(C(=O)N1CCCN(CCN(C)C)CC1)N1CCCC1=O (stereo unspecified)	4.38%
CCc1nc(CN(C)CC2CCN(CC(C)O)CC2)no1 (stereo unspecified)	-10.3%
Cn1cc(CN2CCC3(CC2)CN(c2cccnc2)C(=O)CO3)cn1	-103%
O=C1CC(c2ccccc2)C2(CCN(Cc3ccncc3)CC2)N1 (stereo unspecified)	-4.72%
O=C(Nc1cccnc1)[C@@H]1C[C@H]2OCC[C@H]2N(Cc2nccs2)C1	5.02%
Cc1ccc(CNCC2Cn3nnc(-c4cnn(C)c4)c3CO2)o1 (stereo unspecified)	2.42%
CCC[C@@H]1CN(C(=O)c2ccccc2C(C)=O)C[C@H]1N(C)C	-0.254%
COC[C@@H]1CCCN1C(=O)CCc1c(C)nn(C)c1C	5.01%
Cc1cc(N[C@H](CO)c2ccccc2)n2nc(C)cc2n1	-1.58%
CCn1cc(CN2CCCN(C3Cc4ccccc4C3)CC2)cn1	2.66%
O=C1CC(NCc2cnc(-c3cccs3)nc2)CN1c1ccccc1 (stereo unspecified)	1.58%
Cc1ccccc1Oc1ncccc1CNS(=O)(=O)N(C)C	-4.09%
CCC(CO)N(C/C(C)=C/c1ccco1)Cc1ccccn1 (stereo unspecified)	-2.46%
COCc1ncn(Cc2nc(-c3ccc(OC)cc3F)oc2C)n1	-92.7%
c1cncc(-c2noc(CNc3ncnc4c3CCNCC4)n2)c1	3.18%
CCS(=O)(=O)c1ncc(CN(C)Cc2ccc(C)o2)n1CCOC	-4.66%
OCC1(CC2CC2)CCCN(Cc2ccc(C(F)(F)F)nc2)C1 (stereo unspecified)	-5.96%
CC(=O)c1cc(CN2CCCCC2c2nc3cc(F)ccc3[nH]2)cs1 (stereo unspecified)	-1.08%
CCCn1cc(-c2cc(C(=O)N(C)C)c3ccc(C)cc3n2)cn1	4.99%
Cc1n[nH]c(C)c1CCCN(C)c1cc(N(C)C)ncn1	-3.37%
CC(C)c1cc(C(=O)N(Cc2ccncc2)CC2CCCO2)no1 (stereo unspecified)	15.6%
COc1cc2c(cc1OC)CN(C(C(=O)O)c1c(C)nn(C)c1C)CC2 (stereo unspecified)	-3.14%

Structure (SMILES)	cytotoxicity at 10 µM
Cc1ccc(CCN2C(=O)CC[C@H]3CN(Cc4cnn(C)c4)CC[C@H]32)o1	-2.19%
Cn1c(CN2CCOCC2)nnc1C1CCCN(C(=O)CCC2CC2)C1 (stereo unspecified)	6.72%
Cc1cc(C(=O)N2CCC(c3nccn3Cc3ccccn3)CC2)no1	-1.85%
CCSCC(C)NCc1ccccc1-n1ccnc1 (stereo unspecified)	11.7%
Cc1ccc(Cn2cc(C)c(N)n2)cc1	-0.751%
COc1cccc(CNc2cnn(CC(F)F)c2)c1	-7.16%
CCn1cnnc1C1CCN(C(=O)c2cccc(C)c2C)CC1	-3.61%
CC(=O)N(C)c1nc(CN2CCCC2Cn2cncn2)cs1 (stereo unspecified)	-1.01%
COC(=O)c1cccn1C1CCN(C(=O)c2cc(F)ccc2C)CC1	-2.13%
O=C(COC1CCCC1)NS(=O)(=O)c1ccc2c(c1)OCCCO2	-15.3%
O=C(CCc1ccsc1)Nc1cccnc1N1CCCC1	-7.07%
CS(=O)(=O)NC1CCN(C(=O)NCc2cc[nH]n2)CC1	-6.37%
CN(Cc1cccc(F)c1)C(=O)c1cc2c([nH]c1=O)CCCC2=O	-7.45%
O=C(c1cc2c(s1)CCOC2)N1CCCC1Cn1cccn1 (stereo unspecified)	-2.06%
COCc1nc(C(=O)NS(=O)(=O)c2cc(Br)ccc2C)cs1	-1.66%
O=C(COC1CCCC1)Nc1ncn(CC(=O)N2CCCCCC2)n1	-8.16%
CCC(C)N(C)CCNC(=O)c1ccccc1OCCOC (stereo unspecified)	0.386%
CC(C)C(=O)NC1CCCN(C(=O)c2ccccc2O)C1 (stereo unspecified)	-2.55%
Cc1ccc(NC2CCN(C(=O)CCCn3ccnc3C)CC2)nn1	-11.8%
CCN1CCN(C(=O)c2cnn(-c3ccccc3Cl)c2)CC1	-11.5%
Cc1nc(-c2ccccc2)n(CC(=O)NCC(C)C)n1	-2.97%
CN(C)Cc1cc(C2CCN(C(=O)C3CC34CCC4)CC2)nn1C (stereo unspecified)	-15%
O=C(C1CC1)N1CCC2(CC1)CNc1ccc(F)cc12	11%

Structure (SMILES)	cytotoxicity at 10 µM
CC(C)c1ncc(CN2CCC(CO)C2)cn1 (stereo unspecified)	-25.8%
CN(C)C(=O)CN1CCC2(CCCN(Cc3cccs3)C2)C1=O (stereo unspecified)	-113%
c1cncc(OCC2CN(Cc3nccs3)Cc3nccn3C2)c1 (stereo unspecified)	6.9%
CC(C)Oc1ncnc2c1CCN(Cc1ccoc1)CC2	2.56%
COC[C@@H]1CCC[C@]12CN(Cc1ccco1)CCO2	-4.89%
COCCC(=O)N1C[C@H]2CN(Cc3cccnc3)C(=O)[C@H]2C1	-0.95%
CC(C)C(=O)N1CCC2(CCN2CC2CC2)C1 (stereo unspecified)	8.98%
CNC(=O)c1cc2c(nc1NCC1CC1)CCN(CC1CC1)CC2	0.864%
COCCN1CCC2(CCN(CC3CC3)CC2)C1=O	7.55%
O=C(Nc1cnccn1)[C@H]1CC[C@@H]2[C@@H](CCN2Cc2ccoc2)O1	8.86%
CC(C)Nc1ncnc2c1CCN(C(=O)Cc1ccccn1)CC2	3.3%
COCCN1CCO[C@@H]2CN(C(=O)Cc3ccc(F)cc3)CC[C@@H]2C1	7.07%
O=C(c1c[nH]cn1)N1CCOCC2(C1)CN(c1ccccc1)C(=O)CO2 (stereo unspecified)	-7.27%
c1cnc(N2CCOC3(CCN(CC4CCOC4)CC3)C2)nc1 (stereo unspecified)	-0.777%
COCCNC(=O)[C@@]12CCO[C@@H]1CCN(Cc1scnc1C)C2	-10.6%
Cc1cccc(CN2CCC3(CCCN(C(=O)NC(C)C)C3)C2=O)n1 (stereo unspecified)	7.51%
CN(Cc1cn2c(n1)CN(CC1CC1)CC2)Cc1ccco1	1.39%
CCn1cc2c(n1)CN(S(=O)(=O)c1cccnc1)CC2COC (stereo unspecified)	5.74%
CC(C)C(=O)N1CCCC2(CC(C(=O)NCc3cccnc3)=NO2)C1 (stereo unspecified)	-2.77%
